Source: ChEMBL document CHEMBL1155001, “Design, synthesis of novel peptidomimetic derivatives of 4-HPR for rhabdoid tumors” (Bioorg Med Chem Lett, 2008)

Legend:
Type in all cases: functional, cell-based
[1] = Cytotoxicity against INI1 gene deficient human MON cells assessed as cell survival after 3 days by MTS assay; settings: 72 h
In short: (§1)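 INI1-deficient MON rhabdoid tumor cells were grown in RPMI 1640 with 10% FBS, 2 mM L-glutamine, penicillin and streptomycin at 37 °C in 5% CO2. Survival was read by MTS after 3 days. Relative IC50 was taken from a sigmoidal variable-slope fit of % inhibition vs log concentration.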

[2] = Cytotoxicity against human STM cells assessed as cell survival after 3 days by MTS assay; settings: 72 h
G-401 = test: Cytotoxicity against human G401 cells assessed as cell survival after 3 days by MTS assay; settings: G-401, 72 h
[3] = Cytotoxicity against human MON cells assessed as cell survival after 3 days by MTS assay; settings: 72 h; in short: as §1

Structure (SMILES)	IC50 [1] [µM]	IC50 [2] [µM]	IC50 (G-401) [µM]	IC50 [3] [µM]
CCC1=C(C)/C(=C/c2ccc(C(=O)Nc3ccc(O)c(Cl)c3)cc2)CCC1(C)C	10.4			
CCC1=C(C)/C(=C/c2ccc(C(=O)Nc3ccc(O)c(F)c3)cc2)CCC1(C)C	12.9			
CCC1=C(C)/C(=C/c2ccc(C(=O)Nc3ccc(O)c(I)c3)cc2)CCC1(C)C	3.15			
CCC1=C(C)/C(=C/c2ccc(C(=O)Nc3ccc(O)cc3O)cc2)CCC1(C)C	47.2			
CCC1=C(C)/C(=C/c2ccc(C(=O)O)cc2)CCC1(C)C	> 50			
CCC1=C(C)/C(=C/c2ccc(C(=O)Nc3ccc(CO)cc3)cc2)CCC1(C)C	29.1			
CC1=C(/C=C/C(C)=C/C=C/C(C)=C/C(=O)Nc2ccc(O)cc2)C(C)(C)CCC1 [FENRETINIDE]	14.7	5	5	12
